Key:
PDE3B = PDE3B (Homo sapiens, UniProt Q13370); assay: PDE enzyme inhibition, radiometric assay; assay type: biochemical
How it was run: (§1)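 Recombinant human PDE enzymes (33 in the panel) were incubated in vitro with increasing concentrations of the test compound. Enzyme activity was measured radiometrically and IC50 values derived.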

PDE4D4 = PDE4D4 (Homo sapiens, UniProt Q08499); assay: PDE enzyme inhibition, radiometric assay; assay type: biochemical
How it was run: as §1

PDE11A1 = PDE11A1 (Homo sapiens, UniProt Q9HCR9); assay: PDE enzyme inhibition, radiometric assay; assay type: biochemical
How it was run: as §1

PDE4D7 = PDE4D7 (Homo sapiens, UniProt Q08499); assay: PDE enzyme inhibition, radiometric assay; assay type: biochemical
How it was run: as §1

PDE7A = PDE7A (Homo sapiens, UniProt Q13946); assay: PDE enzyme inhibition, radiometric assay; assay type: biochemical
Sequence of PDE7A (Q13946 whole entry): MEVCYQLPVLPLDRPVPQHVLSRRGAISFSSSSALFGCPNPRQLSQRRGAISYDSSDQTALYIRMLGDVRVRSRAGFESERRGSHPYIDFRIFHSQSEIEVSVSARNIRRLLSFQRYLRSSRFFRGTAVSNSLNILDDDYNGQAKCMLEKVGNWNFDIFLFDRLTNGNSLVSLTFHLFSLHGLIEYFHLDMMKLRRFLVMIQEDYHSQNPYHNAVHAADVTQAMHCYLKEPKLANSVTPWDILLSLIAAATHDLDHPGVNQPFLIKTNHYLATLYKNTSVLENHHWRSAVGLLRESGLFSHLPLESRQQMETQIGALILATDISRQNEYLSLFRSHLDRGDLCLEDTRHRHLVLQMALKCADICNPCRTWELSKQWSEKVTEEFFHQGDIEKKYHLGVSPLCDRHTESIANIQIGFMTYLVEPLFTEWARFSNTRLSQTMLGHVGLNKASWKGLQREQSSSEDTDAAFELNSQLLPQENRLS
How it was run: as §1

PDE4D1 = PDE4D1 (Homo sapiens, UniProt Q08499); assay: PDE enzyme inhibition, radiometric assay; assay type: biochemical
How it was run: as §1

[1] = Locomotor activity and behavioral responses in toxicology studies; assay type: in vivo; conditions: data not shown
HbSS-Townes mice [2] = assay: HbSS-Townes vaso-occlusive crisis model; assay type: in vivo
rats = assay: Long-term toxicology study in normal rats; assay type: in vivo; conditions: data not shown
PDE5A2 = PDE5A2 (Homo sapiens, UniProt O76074); assay: PDE enzyme inhibition, radiometric assay; assay type: biochemical
How it was run: as §1

PDE10A2 = PDE10A2 (Homo sapiens, UniProt Q9Y233); assay: PDE enzyme inhibition, radiometric assay; assay type: biochemical
Sequence of PDE10A2 (Q9Y233 267-1055): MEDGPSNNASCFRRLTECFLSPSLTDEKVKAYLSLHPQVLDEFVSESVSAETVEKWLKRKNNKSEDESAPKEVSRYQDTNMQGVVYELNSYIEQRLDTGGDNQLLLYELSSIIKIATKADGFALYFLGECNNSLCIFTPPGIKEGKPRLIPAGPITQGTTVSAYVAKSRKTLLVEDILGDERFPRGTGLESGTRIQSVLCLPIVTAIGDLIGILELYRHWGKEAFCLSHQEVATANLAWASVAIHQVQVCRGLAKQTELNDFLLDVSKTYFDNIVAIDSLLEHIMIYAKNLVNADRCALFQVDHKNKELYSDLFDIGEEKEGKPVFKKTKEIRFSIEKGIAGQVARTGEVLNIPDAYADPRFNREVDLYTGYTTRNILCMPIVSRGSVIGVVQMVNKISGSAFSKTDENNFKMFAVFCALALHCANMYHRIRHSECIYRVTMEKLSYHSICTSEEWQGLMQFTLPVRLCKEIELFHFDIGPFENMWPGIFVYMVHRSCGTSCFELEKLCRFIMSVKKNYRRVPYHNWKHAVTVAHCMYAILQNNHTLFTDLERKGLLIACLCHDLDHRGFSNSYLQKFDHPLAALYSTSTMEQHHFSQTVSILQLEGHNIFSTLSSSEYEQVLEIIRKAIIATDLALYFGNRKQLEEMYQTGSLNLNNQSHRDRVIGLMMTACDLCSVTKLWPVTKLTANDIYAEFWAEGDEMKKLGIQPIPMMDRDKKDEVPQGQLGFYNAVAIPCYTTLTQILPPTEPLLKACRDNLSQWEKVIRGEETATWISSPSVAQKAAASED
How it was run: as §1

PDE4D2 = PDE4D2 (Homo sapiens, UniProt Q08499); assay: PDE enzyme inhibition, radiometric assay; assay type: biochemical
How it was run: as §1

PDE3A = PDE3A (Homo sapiens, UniProt Q14432); assay: PDE enzyme inhibition, radiometric assay; assay type: biochemical
How it was run: as §1

PDE4A1 = PDE4A1 (Homo sapiens, UniProt P27815); assay: PDE enzyme inhibition, radiometric assay; assay type: biochemical
How it was run: as §1

PDE1A3 = PDE1A3 (Homo sapiens, UniProt P54750); assay: PDE enzyme inhibition, radiometric assay; assay type: biochemical
Sequence of PDE1A3 (P54750 whole entry): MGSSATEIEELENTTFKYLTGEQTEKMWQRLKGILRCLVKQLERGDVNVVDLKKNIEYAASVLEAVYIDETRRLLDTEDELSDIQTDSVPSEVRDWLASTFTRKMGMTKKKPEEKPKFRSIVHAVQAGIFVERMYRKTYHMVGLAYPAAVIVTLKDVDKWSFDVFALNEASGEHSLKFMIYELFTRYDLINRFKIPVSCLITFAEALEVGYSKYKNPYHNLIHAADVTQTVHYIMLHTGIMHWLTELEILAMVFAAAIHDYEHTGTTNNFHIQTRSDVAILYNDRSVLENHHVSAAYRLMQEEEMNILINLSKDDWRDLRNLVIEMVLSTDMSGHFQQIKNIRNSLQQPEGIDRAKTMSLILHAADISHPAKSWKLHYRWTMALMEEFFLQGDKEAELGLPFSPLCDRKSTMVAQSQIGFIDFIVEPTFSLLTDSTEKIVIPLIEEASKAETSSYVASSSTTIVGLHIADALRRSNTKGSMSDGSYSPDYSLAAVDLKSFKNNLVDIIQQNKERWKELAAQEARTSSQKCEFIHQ
How it was run: as §1

PDE9A2 = PDE9A2 (Homo sapiens, UniProt O76083); assay: PDE enzyme inhibition, radiometric assay; assay type: biochemical; conditions: IC50, recombinant human PDE9A2
How it was run: as §1

mice = assay: Classical fear conditioning model of learning and memory; assay type: in vivo; conditions: similar dose of both PDE9i
PDE5A3 = PDE5A3 (Homo sapiens, UniProt O76074); assay: PDE enzyme inhibition, radiometric assay; assay type: biochemical
How it was run: as §1

HbSS-Townes mice [3] = assay: Townes SCD model, 30 days daily oral dosing; assay type: in vivo; conditions: 30 days
PDE1C = PDE1C (Homo sapiens, UniProt Q14123); assay: PDE enzyme inhibition, radiometric assay; assay type: biochemical
How it was run: as §1

PDE6C = PDE6C (Homo sapiens, UniProt P51160); assay: PDE enzyme inhibition, radiometric assay; assay type: biochemical
Sequence of PDE6C (P51160 whole entry): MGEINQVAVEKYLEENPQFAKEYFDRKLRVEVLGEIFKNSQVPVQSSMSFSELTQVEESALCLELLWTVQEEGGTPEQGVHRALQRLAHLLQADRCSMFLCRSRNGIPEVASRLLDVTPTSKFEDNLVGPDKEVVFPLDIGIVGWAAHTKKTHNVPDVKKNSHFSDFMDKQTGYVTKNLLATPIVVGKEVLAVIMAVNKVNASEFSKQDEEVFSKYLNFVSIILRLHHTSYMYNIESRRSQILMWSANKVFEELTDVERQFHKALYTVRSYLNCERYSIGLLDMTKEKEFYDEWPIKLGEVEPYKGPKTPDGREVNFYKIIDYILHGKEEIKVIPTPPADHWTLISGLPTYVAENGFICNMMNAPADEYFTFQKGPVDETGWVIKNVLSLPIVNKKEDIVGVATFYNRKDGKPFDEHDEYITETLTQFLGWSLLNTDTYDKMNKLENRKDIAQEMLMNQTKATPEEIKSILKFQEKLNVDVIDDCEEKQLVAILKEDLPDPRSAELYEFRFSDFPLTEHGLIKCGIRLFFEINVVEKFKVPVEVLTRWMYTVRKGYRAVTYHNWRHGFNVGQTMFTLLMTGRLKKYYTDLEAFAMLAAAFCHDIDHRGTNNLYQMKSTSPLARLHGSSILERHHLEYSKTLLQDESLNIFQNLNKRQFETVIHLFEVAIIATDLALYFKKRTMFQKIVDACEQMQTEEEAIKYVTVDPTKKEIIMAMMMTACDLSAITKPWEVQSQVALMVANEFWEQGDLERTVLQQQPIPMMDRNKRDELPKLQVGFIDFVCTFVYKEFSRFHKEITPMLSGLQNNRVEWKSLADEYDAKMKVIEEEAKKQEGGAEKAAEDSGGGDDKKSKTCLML
How it was run: as §1

K562 cells [4] = assay: cGMP induction in K562 cells; assay type: cell-based, human; conditions: 6 h
How it was run: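 Actively growing K562 cells were treated for 6 h with increasing concentrations of the test compound or hydroxyurea. cGMP was measured by non-radioactive enzyme immunoassay using the acetylation protocol, and protein by BCA assay. Data are means±Standard Errors.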

K562 cells [5] = assay: Cytotoxicity in K562 cells; assay type: cell-based, human; conditions: end of 72-h culture
How it was run: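 Actively growing K562 cells were cultured for 72 h with increasing concentrations of the test compound. Terminal viability was scored by automated cell counting or trypan-blue exclusion, or by an ATP-based luminescence assay. Apoptosis was checked by Annexin V flow cytometry.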

PDE4B1 = PDE4B1 (Homo sapiens, UniProt Q07343); assay: PDE enzyme inhibition, radiometric assay; assay type: biochemical
How it was run: as §1

PDE1B = PDE1B (Homo sapiens, UniProt Q01064); assay: PDE enzyme inhibition, radiometric assay; assay type: biochemical
Sequence of PDE1B (Q01064 whole entry): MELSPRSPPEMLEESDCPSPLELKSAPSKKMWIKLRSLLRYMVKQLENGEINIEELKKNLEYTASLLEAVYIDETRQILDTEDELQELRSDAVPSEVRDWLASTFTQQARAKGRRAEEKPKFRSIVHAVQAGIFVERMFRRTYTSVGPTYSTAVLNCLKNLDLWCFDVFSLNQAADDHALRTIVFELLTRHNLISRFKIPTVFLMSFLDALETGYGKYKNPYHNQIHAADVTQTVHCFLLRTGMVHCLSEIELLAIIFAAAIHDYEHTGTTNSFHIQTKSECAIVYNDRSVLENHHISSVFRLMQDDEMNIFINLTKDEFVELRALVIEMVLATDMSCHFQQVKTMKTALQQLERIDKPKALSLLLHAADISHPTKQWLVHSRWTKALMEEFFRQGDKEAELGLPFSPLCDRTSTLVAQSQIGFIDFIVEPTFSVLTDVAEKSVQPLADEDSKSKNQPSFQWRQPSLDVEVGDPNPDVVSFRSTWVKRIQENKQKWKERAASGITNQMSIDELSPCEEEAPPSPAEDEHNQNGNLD
How it was run: as §1

dogs = assay: Long-term toxicology study in dogs; assay type: in vivo
PDE8A1 = PDE8A1 (Homo sapiens, UniProt O60658); assay: PDE enzyme inhibition, radiometric assay; assay type: biochemical
How it was run: as §1

PDE4B3 = PDE4B3 (Homo sapiens, UniProt Q07343); assay: PDE enzyme inhibition, radiometric assay; assay type: biochemical
Sequence of PDE4B3 (Q07343 1-721 isoform Q07343-3): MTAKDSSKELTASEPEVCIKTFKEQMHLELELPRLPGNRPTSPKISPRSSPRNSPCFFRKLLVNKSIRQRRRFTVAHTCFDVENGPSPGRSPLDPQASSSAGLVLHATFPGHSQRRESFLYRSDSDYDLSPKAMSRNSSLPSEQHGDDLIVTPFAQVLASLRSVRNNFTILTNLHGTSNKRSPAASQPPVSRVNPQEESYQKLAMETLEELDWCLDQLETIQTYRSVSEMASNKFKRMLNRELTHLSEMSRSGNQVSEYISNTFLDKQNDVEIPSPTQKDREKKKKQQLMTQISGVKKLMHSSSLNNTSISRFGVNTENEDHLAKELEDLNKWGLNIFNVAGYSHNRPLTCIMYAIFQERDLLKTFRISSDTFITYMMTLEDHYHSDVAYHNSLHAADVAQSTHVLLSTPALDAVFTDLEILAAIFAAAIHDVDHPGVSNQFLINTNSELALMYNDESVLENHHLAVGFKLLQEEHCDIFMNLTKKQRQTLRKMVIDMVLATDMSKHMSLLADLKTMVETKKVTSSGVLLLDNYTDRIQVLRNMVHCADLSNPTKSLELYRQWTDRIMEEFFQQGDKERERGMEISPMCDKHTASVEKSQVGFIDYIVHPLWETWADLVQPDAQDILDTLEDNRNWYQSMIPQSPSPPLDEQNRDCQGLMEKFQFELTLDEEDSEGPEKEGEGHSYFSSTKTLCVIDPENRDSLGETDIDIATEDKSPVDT
How it was run: as §1

PDE5A1 = PDE5A1 (Homo sapiens, UniProt O76074); assay: PDE enzyme inhibition, radiometric assay; assay type: biochemical
How it was run: as §1

PDE2A3 = PDE2A3 (Homo sapiens, UniProt O00408); assay: PDE enzyme inhibition, radiometric assay; assay type: biochemical
How it was run: as §1

PDE4D5 = PDE4D5 (Homo sapiens, UniProt Q08499); assay: PDE enzyme inhibition, radiometric assay; assay type: biochemical
How it was run: as §1

UT-7 cells = assay: HbF induction in UT-7 cells; assay type: cell-based, human; conditions: GM-CSF dependent erythroid line UT-7; data not shown
K562 cells [6] = assay: HbF induction in K562 cells; assay type: cell-based, human; conditions: 72 h
[7] = Brain and plasma exposure in mice; assay type: in vivo, C57Bl/6J mice
PDE4A4 = PDE4A4 (Homo sapiens, UniProt P27815); assay: PDE enzyme inhibition, radiometric assay; assay type: biochemical
How it was run: as §1

Sequence of PDE3B (Q13370 whole entry): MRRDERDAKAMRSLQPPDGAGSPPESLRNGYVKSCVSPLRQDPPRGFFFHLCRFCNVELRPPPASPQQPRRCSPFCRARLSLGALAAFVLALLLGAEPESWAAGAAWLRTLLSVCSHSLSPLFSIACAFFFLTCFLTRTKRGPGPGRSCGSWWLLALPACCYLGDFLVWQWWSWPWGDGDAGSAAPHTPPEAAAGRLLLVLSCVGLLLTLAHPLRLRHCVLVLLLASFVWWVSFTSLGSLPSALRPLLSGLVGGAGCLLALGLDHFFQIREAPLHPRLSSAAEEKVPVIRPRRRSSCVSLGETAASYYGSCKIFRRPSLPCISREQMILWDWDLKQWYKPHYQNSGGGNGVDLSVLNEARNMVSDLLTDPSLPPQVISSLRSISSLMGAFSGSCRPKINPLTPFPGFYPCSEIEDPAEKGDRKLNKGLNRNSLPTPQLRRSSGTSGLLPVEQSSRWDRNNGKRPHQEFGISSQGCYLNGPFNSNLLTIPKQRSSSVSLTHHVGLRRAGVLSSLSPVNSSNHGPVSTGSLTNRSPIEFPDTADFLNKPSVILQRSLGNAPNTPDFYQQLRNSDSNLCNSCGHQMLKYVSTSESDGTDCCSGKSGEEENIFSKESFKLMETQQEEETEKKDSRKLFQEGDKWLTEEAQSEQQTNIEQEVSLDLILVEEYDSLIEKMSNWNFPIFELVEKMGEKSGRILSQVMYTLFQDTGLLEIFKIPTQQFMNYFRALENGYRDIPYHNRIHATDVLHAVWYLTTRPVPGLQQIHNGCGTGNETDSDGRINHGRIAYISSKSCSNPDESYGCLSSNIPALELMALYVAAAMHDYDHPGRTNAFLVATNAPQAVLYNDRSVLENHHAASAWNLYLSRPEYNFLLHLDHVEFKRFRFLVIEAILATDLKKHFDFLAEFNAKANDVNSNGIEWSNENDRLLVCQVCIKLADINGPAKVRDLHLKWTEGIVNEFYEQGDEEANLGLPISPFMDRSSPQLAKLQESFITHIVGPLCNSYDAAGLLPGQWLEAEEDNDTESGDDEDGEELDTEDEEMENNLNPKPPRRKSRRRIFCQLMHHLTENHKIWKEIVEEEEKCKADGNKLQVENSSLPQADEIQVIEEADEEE

## C[C@@H]1CN(Cc2ncccn2)C[C@H]1c1cn2c(C3CCOCC3)ncc2c(=O)[nH]1 [IMR-687]
PDE3B
  IC50: > 100 µM
PDE4D4
  IC50: > 100 µM
PDE11A1
  IC50: > 100 µM
PDE4D7
  IC50: > 100 µM
PDE7A
  IC50: > 100 µM
PDE4D1
  IC50: > 100 µM
[1]
  effect on locomotor activity or behavioral responses: no effect
HbSS-Townes mice [2]; 10 mg/kg/day for ten days, 1 h in normoxia, vehicle 33%, P<0.05
  microvascular stasis: 20%
HbSS-Townes mice [2]; 10 mg/kg/day for ten days, 4 h in normoxia, vehicle 16%, ns
  microvascular stasis: 14%
HbSS-Townes mice [2]; 30 mg/kg/day for ten days, 4 h in normoxia, vehicle 16%, P<0.01
  microvascular stasis: 7%
rats; normal rats, up to 6 months, super-physiological doses
  peripheral WBC counts: did not result in any reduction in peripheral WBC counts
rats; rats
  myelotoxicity, histological examination of bone marrow smears: did not demonstrate any myelotoxicity
PDE5A2
  IC50: 81.9 µM
PDE10A2
  IC50: > 100 µM
PDE4D2
  IC50: > 100 µM
PDE3A
  IC50: > 100 µM
PDE4A1
  IC50: > 100 µM
PDE1A3
  IC50: 88.4 µM
PDE9A2
  IC50: 0.01 µM
mice
  conditioned fear responses: no effect
PDE5A3
  IC50: > 100 µM
HbSS-Townes mice [3]; 30 mg/kg
  WBC lower than vehicle: 36%
  increase in Hb: 1.5 g/dL
  increase in hematocrit: 10%
  increase in mature RBC: 27%
  increase in plasma nitrite levels: ~2.5 fold
  reduction in reticulocyte counts: 36%
  reduction of MPO levels: 2.3 fold
  reduction of plasma bilirubin and LDH vs vehicle treated SS mice: over 2 fold
  reduction of plasma free Hb levels: over 55%
HbSS-Townes mice [3]; 30 mg/kg, HbSS-Townes vehicle 3.1 mU/L, P<0.0001
  lung MPO levels: 1.3 mU/L
HbSS-Townes mice [3]; 30 mg/kg, P<0.0001
  reduction of lung arginase vs vehicle: 25%
HbSS-Townes mice [3]; 30 mg/kg, P<0.01
  plasma bilirubin: 4.7 mg/dL
HbSS-Townes mice [3]; 30 mg/kg, P<0.05
  LDH activity: 102 AU
HbSS-Townes mice [3]; 30 mg/kg, untreated SS mice 0.56 mg/mL, P<0.05
  plasma nitrite levels: 1.39 mg/mL
HbSS-Townes mice [3]; 30 mg/kg, vehicle 38.2×10^9/L, P<0.05
  WBC count: 2.41e+10 L⁻¹
HbSS-Townes mice [3]; 30 mg/kg/day
  decrease in sickled RBC vs vehicle: 2 fold
  increase in the percent of HbF+ F-cells vs vehicle: greater than 3 fold
HbSS-Townes mice [3]; 30 mg/kg/day, vehicle 8.4%
  percent of HbF+ F-cells: 27.3%
HbSS-Townes mice [3]; 30 mg/kg/day, vehicle 56.3%
  percent sickled RBC: 24.4%
PDE1C
  IC50: 12.2 µM
PDE6C
  IC50: > 100 µM
K562 cells [4]
  cGMP induction: induced cGMP in a dosedependent manner
K562 cells [5]
  Cytotoxicity (cell counts): not observed
PDE4B1
  IC50: > 100 µM
PDE1B
  IC50: 8.48 µM
dogs; data not shown
  myelotoxicity, histological examination of bone marrow smears: did not demonstrate any myelotoxicity
dogs; up to 9 months, oral daily 10, 25, or 50 mg/kg
  peripheral WBC counts: did not result in any reduction in peripheral WBC counts
Genotoxicity
  genotoxicity: not genotoxic
PDE8A1
  IC50: > 100 µM
PDE4B3
  IC50: > 100 µM
PDE5A1
  IC50: > 100 µM
PDE2A3
  IC50: > 100 µM
PDE4D5
  IC50: > 100 µM
UT-7 cells
  HbF induction: Induction of HbF by IMR-687 was observed
K562 cells [6]
  HbF induction (ELISA): dose-dependently induced more HbF than either BAY73-6691 or BAY 41-2271
K562 cells [6]; 10 μM IMR-687
  HbF induction relative to a dose of HU that demonstrated cytotoxicity: 4.6 times
[7]; C57Bl/6J mice, 10 mg/kg/day for five days
  brain exposure levels lower than PF-04447943: 5 fold
[7]; C57Bl/6J, mouse, brain/plasma, 10 mg/kg/day
  Kp at 5 days: 0.07
PDE4A4
  IC50: > 100 µM
